Rows were chosen to be rich in hits. Some 12% of all compounds tested hit in one or more screens of this group.
Diaphorase act: compounds boosting diaphorase resazurin reduction – biochemical, uHTS, resorufin fluorescence, counter-screen for diaphorase-coupled primary assays, primary screen; activation factor at 20 µM; Diaphorase/resazurin coupled assay, 16 min; hits give high values; 1 = vehicle wells, 0 = NADH-free wells; hit rate 0.005% among 190,000; AID 1229, 2008;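 active means diaphorase activity raised at least twofold by the compound at 20 µM; inactive means activation factor below 2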
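test system = bacterial diaphorase enzyme (C. kluyveri) | quantity = enzyme 0.07 U/mL final | reagent = NADH substrate 0.114 mM plus resazurin dye 0.1 mM, final | incubation = 16 min enzyme reaction, ambient temperature | buffer or medium = HEPES pH 7.4 buffer with MgCl2 and Tween 20 | signal = fluorescence of resorufin, 544 nm excitation, 590 nm emission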
ROMK mod: ROMK potassium channel modulators, primary screen, cell-based, thallium flux, MLSMR library; hit rate 2% among 130,000; ATP-sensitive inward rectifier potassium channel 1 (Homo sapiens), P48048; B-score at 10 µM; Tet-inducible ROMK, thallium flux fluorescence; actives lie on both sides;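 active means signal ratio slope over the read window, or its plate-corrected B-score, at least 3 SD from the plate mean, either direction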;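 further: B-score of the F/F0 ratio slope over 7 to 12 s after thallium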
KCC2 mod: KCC2 cotransporter modulators, thallium flux, primary screen, cell-based, HEK293 KCC2, FluoZin-2 fluorescence, MLSMR | Solute carrier family 12 member 5 (Homo sapiens), Q9H2X9 | KCC2 cells, thallium flux FluoZin-2 fluorescence | B-score of Tl+ flux slope (higher = more flux/activation; lower = inhibition) at 10 µM | hit rate 2.2% among 190,000;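 active means thallium flux slope and its plate-corrected score both differing from the plate sample mean at a set confidence after two filtering rounds, in either direction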;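 further: slope of fluorescence scaled to starting intensity during 10 to 20 s after thallium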
Target sequence (Q9H2X9 whole entry, looked up): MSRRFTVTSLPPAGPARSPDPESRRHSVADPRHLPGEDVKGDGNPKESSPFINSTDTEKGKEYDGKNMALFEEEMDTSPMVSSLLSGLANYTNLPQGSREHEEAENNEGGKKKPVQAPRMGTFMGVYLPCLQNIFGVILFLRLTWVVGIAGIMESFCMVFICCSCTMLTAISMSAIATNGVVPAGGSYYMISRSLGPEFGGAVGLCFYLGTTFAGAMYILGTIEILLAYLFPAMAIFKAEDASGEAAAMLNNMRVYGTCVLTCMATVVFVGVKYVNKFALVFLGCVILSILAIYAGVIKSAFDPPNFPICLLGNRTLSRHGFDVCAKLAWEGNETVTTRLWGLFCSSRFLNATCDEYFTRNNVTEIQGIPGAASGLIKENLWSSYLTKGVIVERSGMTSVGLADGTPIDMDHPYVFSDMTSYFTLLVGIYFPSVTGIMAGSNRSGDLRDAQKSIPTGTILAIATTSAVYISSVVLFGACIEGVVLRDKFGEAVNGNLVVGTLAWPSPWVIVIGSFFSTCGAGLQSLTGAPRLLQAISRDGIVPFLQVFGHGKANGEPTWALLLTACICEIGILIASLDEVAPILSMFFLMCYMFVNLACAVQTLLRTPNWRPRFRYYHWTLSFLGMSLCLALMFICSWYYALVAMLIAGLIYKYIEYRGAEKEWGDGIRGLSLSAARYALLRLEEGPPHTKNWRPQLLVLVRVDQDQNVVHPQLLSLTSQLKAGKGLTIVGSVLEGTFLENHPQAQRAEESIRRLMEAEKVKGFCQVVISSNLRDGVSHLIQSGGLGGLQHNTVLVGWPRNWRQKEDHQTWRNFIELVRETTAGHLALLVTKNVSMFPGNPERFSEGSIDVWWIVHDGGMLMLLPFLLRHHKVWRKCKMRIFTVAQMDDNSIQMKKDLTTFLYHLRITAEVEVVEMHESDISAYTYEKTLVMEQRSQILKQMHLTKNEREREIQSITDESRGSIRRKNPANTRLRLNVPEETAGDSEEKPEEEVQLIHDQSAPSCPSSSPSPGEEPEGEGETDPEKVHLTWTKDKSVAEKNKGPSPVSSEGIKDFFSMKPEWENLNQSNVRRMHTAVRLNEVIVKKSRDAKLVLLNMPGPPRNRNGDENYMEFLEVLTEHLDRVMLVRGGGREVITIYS
Lmaj promast: Leishmania major promastigote growth inhibition, primary screen; Leishmania major promastigotes, resazurin fluorescence viability; inhibition, % at 10 µM; hit rate 9% among 200,000; AID 1063, 2008; in the data active means inhibition above about 50%;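 further: promastigotes grown with compound for 44 hours at 28 °C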
WT yeast gro inh: growth inhibition of WT strain, primary screen, mitochondrial fusion inhibitor project, WT and mutant strains, chemical genetic | mitochondrial fusion phenotypic screen | inhibition, % at 10 µM | hit rate 2.1% among 190,000; in the data active means inhibition above about 58%; tested in S. cerevisiae
Diaphorase inh: diaphorase inhibitors and chemical oxidizers, primary screen, counter-screen for diaphorase-coupled primary assays, biochemical, uHTS, resorufin fluorescence. diaphorase resazurin-to-resorufin fluorescence, NADH, 16 min; bacterial (C. kluyveri) enzyme, not human. inhibition, % at 20 µM. hit rate 0.69% among 190,000;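 active means primary screen inhibition at 20 µM above a set limit, cut at about 50% in these data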;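 further: plate controls were DMSO with full reaction for no effect and wells lacking NADH for full effect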
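Test system: Clostridium kluyveri diaphorase enzyme / Quantity: diaphorase at 0.14 U/mL in enzyme working solution / Incubation: 16-min room-temperature incubation before reading / Benchmarks: NADH-free wells as positive control, DMSO-only neutral wells / Signal: resorufin fluorescence 544/590 nm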
KCC2 secondary: KCC2 modulators in sodium-free buffer, confirmation, cell-based, HEK293 KCC2, thallium flux, secondary assay. shares compounds with KCC2 mod. hit rate 15% among 3,700. normalised thallium flux (F/F0 slope) at 10 µM. FluoZin2 fluorescence; hits give high values. AID 1713, 2009;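 active means thallium flux slope above the same plate's solvent-only control mean plus 3 SD; inconclusive means the two replicate wells disagree; inactive means no significant difference from solvent-only control wells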
KCC2 bumet counter: thallium flux persisting under bumetanide in KCC2 cells, confirmation, counter-screen for KCC2 modulator project, cell-based, HEK293 KCC2, FluoZin2, secondary assay 3; shares compounds with KCC2 mod; normalized thallium flux at 10 µM; HEK293-KCC2 + bumetanide/ouabain; hits give high values; hit rate 49% among 3,700; AID 1714, 2009;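 active means thallium entry rate above the same plate's blocked-transporter control wells by more than 3 SD; inconclusive means the two repeat wells disagree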;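 further: raw slope of fluorescence over initial fluorescence between 10 and 20 s after thallium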
KCC2 secondary2: KCC2 modulators without ouabain present, confirmation, cell-based, HEK293 KCC2, thallium flux, FluoZin2, secondary assay 2. shares compounds with KCC2 mod. thallium flux FluoZin2 fluorescence; actives lie on both sides; F/F0 rise rate, 10–20 s post-thallium. normalized thallium flux at 10 µM. hit rate 23% among 3,700;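 active means thallium flux slope more than 3 SD above or below the plate's solvent-only control mean, mostly below; inconclusive means the two repeat wells disagreed; inactive means no significant shift from solvent-only controls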;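 further: raw slope with 0.1% DMSO as baseline and bumetanide as block control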
HEK293 Tl flux: thallium flux modulation in parental HEK cells, confirmation, counter-screen for KCC2 modulator project, cell-based, counterscreen 1. shares compounds with KCC2 mod. HEK293 parental cells, thallium flux FluoZin2, ouabain; baseline-ratio fluorescence slope, 10–20 s after thallium. thallium flux rate (normalised fluorescence) at 10 µM. hit rate 46% among 3,700;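 active means thallium flux rate significantly above the same plate's solvent-only control wells, beyond their mean plus 3 SD; inconclusive means the two replicate wells gave conflicting results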
KCC2 retest ouab: KCC2 inhibitors and activators, ouabain retest, confirmation, HEK-KCC2 cells. hit rate 48% among 3,700. raw Tl+ flux slope (below DMSO = inhibition, above = activation) at 10 µM. HEK293-KCC2, thallium flux FluoZin2 fluorescence; bidirectional: low = inhibitor, high = activator. shares compounds with KCC2 mod;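 active means thallium flux slope beyond 3 SD from same-plate DMSO control mean in most replicates, usually higher, sometimes lower; inconclusive means repeat tests gave conflicting results; inactive means no significant difference from controls in most replicates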;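 further: slope of initial-normalized fluorescence between seconds 10 and 20 after thallium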
HEK293 Tl flux2: native HEK Tl+ uptake effects, second counter-screen – HEK cells, counterscreen 2, counter-screen for KCC2 modulator project, confirmation; shares compounds with KCC2 mod; HEK293 parental, thallium flux FluoZin-2 fluorescence slope; thallium flux slope at 10 µM; hit rate 33% among 3,700;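 active means thallium flux slope above the same plate's solvent-control mean plus 3 SD in both duplicate wells; inconclusive means duplicate wells that disagreed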;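 further: run without ouabain in cells lacking the KCC2 cotransporter; slope of fluorescence scaled to its starting value between 10 and 20 s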
* = called active by the depositor; ? = inconclusive; / = no result given.

SMILES	Diaphorase act	ROMK mod	KCC2 mod	Lmaj promast	WT yeast gro inh	Diaphorase inh	KCC2 secondary	KCC2 bumet counter	KCC2 secondary2	HEK293 Tl flux	KCC2 retest ouab	HEK293 Tl flux2
CCOC(=O)c1cn(CC)c2cc(N3CCSCC3)c(F)cc2c1=O	0.9	-0.658	8.04*	3.2	15.1	7.4	0.00647	0.00405	0.0319	0.00747	0.0187	0.00998
Cc1nonc1NC(=O)CSc1ccc(-c2ccccc2)nn1	0.8	-0.345	-8.02*	3.5	-13.3	17.6	0.00746	0.00528	0.0217*	0.00663	?	0.0103
Cc1ccc(-c2csc3nc(SCC(N)=O)n(Cc4ccccc4)c(=O)c23)cc1	0.8	0.00393	6.7*	51.5*	35.3	16.7	0.0106	0.0214*	0.0334	0.028*	0.0258*	0.0118
COc1ccc(-c2ccc3c(n2)sc2c(=O)[nH]c(=O)[nH]c23)cc1OC	1	0.516	-0.234	-2.2	1.8	0.1	/	/	/	/	/	/
c1ccc(CSC2=NNC(c3ccccn3)S2)cc1 (centres undefined)	/	0.381	28.1*	/	/	/	?	0.0261*	?	0.0149*	0.0245*	0.0176*
OCCN1CCN(CC(O)C(F)(F)F)CC1 (centres undefined)	1	0.148	0.984	-2.5	0.7	3.1	/	/	/	/	/	/
CCOC(=O)c1cnc(SC)nc1Oc1cccc(NS(=O)(=O)c2ccc(C)cc2)c1	0.9	-0.031	/	10.6	-1.6	7.7	/	/	/	/	/	/
CN(Cc1ccccc1)c1oc(COc2ccccc2F)nc1C#N	1	/	/	2.6	-8.9	1.6	0.00828	0.00488	0.0321	0.0067	?	0.0106
O=C(C1CCC1)N1CCN(Cc2ccccc2)CC1	0.9	/	0.036	-5.8	7.5	8.2	/	/	/	/	/	/
CC(C)(C)NC(=O)NC(=O)COC(=O)c1cc[n+]([O-])cc1	0.9	-0.0262	0.448	-7.9	8.1	7.4	/	/	/	/	/	/
COc1cc(NC(=O)CCN2CCN(Cc3ccccc3)CC2)cc(OC)c1	0.8	-0.0415	-0.905	-3.0	2.0	16.9	/	/	/	/	/	/
CS(=O)(=O)Nc1ccc(C(=O)N2CCN(c3ccccc3)CC2)cc1	0.9	/	0.215	-3.5	2.7	7.3	0.00771	0.00427	0.0266	0.00782	0.0184	0.00979
CC(=O)Nc1ccc(SC[C@H](CC(C)C)N2CCN(CCc3ccccc3)CCC2=O)cc1	/	/	-3.79*	/	/	/	0.00963	0.00567	0.0333	0.00694	0.0189	0.0106
Cc1ccccc1C(=O)NC(=S)NCCC1=CCCCC1	0.9	-0.984	4.39*	6.6	71.2*	12.0	0.0112	0.0158*	0.0335	0.0265*	0.0267*	?
CCOC(=O)C1=C(N)c2ccccc2CC1C(C)C (centres undefined)	0.8	0.159	-1.27	-1.7	27.3	16.4	/	/	/	/	/	/
CC(c1ccon1)N(C)C(=O)CCc1nnc(C2(c3ccc(Cl)cc3)CCC2)o1 (centres undefined)	0.8	0.183	-0.109	3.5	14.2	20.6	/	/	/	/	/	/
CC1=CC(=O)C(C(C)C)=CC1=NC(=O)c1ccc(C)cc1	0.6	-1.24	-0.531	8.0	-20.0	37.0	/	/	/	/	/	/
COC(=O)c1sc(NC(=O)c2ccc(Cn3cc(Cl)cn3)o2)c(C#N)c1C	0.8	-0.114	/	20.8	7.7	17.7	0.00804	0.007	0.0294	0.00636	0.0419*	0.0104
O=C(NCc1ccc(Cl)cc1)c1cccnc1	1	-0.851	/	-3.2	5.7	2.8	/	/	/	/	/	/
C/C(=N\NC1=NCCN1)c1ccccc1	/	/	-1.18	/	/	/	/	/	/	/	/	/
CCC1CCC(C(=O)NC(CCSC)C(=O)NCCN(CC(C)C)CC(C)C)CC1 (centres undefined)	0.9	-0.213	-1.35	14.6	-19.9	11.9	/	/	/	/	/	/
O=C(Cc1ccccc1)Nc1ccccc1Oc1ccccc1	0.9	-0.205	-0.225	-8.0	1.5	13.5	/	/	/	/	/	/
O=C(NNC(=O)c1ccc(-c2ccccc2)cc1)c1ccccc1	0.9	/	-3.66*	-5.4	10.4	11.7	0.00711	?	0.0277	0.00745	0.0159	?
COc1ccc(CCNC(=O)Nc2ccccc2[N+](=O)[O-])cc1	1	-0.0306	-0.00186	-1.8	-31.4	4.8	/	/	/	/	/	/
C=CCN1C(=O)N(/C=C/C)c2cccc3cccc1c23	0.7	-0.0642	7.61*	12.5	0.8	34.8	0.0057	0.00434	0.0278	0.00568*	0.0177	0.00903
O=C(O)CCCCNS(=O)(=O)/C=C/c1ccccc1	0.9	0.0997	1.58	-10.0	-4.0	11.6	/	/	/	/	/	/
O=C(NC(=S)NCCC1=CCCCC1)c1ccc(Br)o1	0.9	-0.615	59.4*	-8.0	75.9*	10.4	?	0.0661*	0.0749*	0.0774*	0.077*	0.07*
COc1ccc(CNn2c(-c3cccs3)nc3ccccc3c2=O)cc1OC	0.8	-0.223	-0.135	26.4	-3.5	21.2	/	/	/	/	/	/
